Test results as given in PMC3970846 (Toxicology and applied pharmacology, 2013).
≈ marks a conversion by molar mass, not a printed value.

Columns and labels:
2B37v2 [1] = target: T1, 2B37v2 (Neotoma lepida, UniProt J9JD75); experiment: 7-BR O-debenzylation, reconstituted system; format: biochemical; details: enzyme 2B37v2
2B37v2 V480L [2] = target: T2, 2B37v2 V480L (Neotoma lepida, UniProt J9JD75, V480L, form not given); experiment: 7-BR O-debenzylation, reconstituted system; format: biochemical; details: enzyme 2B37v2 V480L
2B37v1 [3] = target: T3, 2B37v1 (Neotoma lepida, UniProt J7EWE1); experiment: 7-BR O-debenzylation, reconstituted system; format: biochemical; details: enzyme 2B37v1
rat 2B1 [4] = target: rat 2B1 (Rattus norvegicus, UniProt P00176, E2A/G22K/H23K/K25S/N29K/P24T/R27K); experiment: 7-BR O-debenzylation, reconstituted system; format: biochemical; details: enzyme 2B1
2B36v1 [5] = target: T4, 2B36v1 (Neotoma lepida, UniProt J7EWE5); experiment: 7-BR O-debenzylation, reconstituted system; format: biochemical
2B37v2 V114I [6] = target: T5, 2B37v2 V114I (Neotoma lepida, UniProt J9JD75, V114I, form not given); experiment: 7-BR O-debenzylation, reconstituted system; format: biochemical; details: enzyme 2B37v2 V114I
2B35v1 [7] = target: T6, 2B35v1 (Neotoma lepida, UniProt J7EVA5); experiment: 7-BR O-debenzylation, reconstituted system; format: biochemical; details: substrate 7-BR; enzyme 2B35v1
T6 sequence (J7EVA5 22-491): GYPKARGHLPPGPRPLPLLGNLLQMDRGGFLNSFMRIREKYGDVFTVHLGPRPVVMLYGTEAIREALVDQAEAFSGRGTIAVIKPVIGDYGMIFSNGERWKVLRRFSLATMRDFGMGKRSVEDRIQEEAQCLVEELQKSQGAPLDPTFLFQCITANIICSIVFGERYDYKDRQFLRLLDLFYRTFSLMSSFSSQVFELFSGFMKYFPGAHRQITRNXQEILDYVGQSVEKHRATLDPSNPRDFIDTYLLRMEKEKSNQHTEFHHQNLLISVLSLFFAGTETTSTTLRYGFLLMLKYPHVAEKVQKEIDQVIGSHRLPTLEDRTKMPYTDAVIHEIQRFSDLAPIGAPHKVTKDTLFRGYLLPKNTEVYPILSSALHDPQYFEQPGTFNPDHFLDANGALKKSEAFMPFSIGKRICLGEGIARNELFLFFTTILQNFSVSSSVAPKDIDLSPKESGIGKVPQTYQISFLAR
Outline: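 Same His4-tagged enzyme and purification, and same reconstituted system (P450:rat reductase:rat b5 1:4:2). 7-BR 0–10 μM in 50 mM HEPES pH 7.4, 15 mM MgCl2. NADPH 1 mM final started the reaction, 10 min at 37 °C, then methanol quench. Resorufin read at ex 550/em 580 nm, calibrated daily with 0–2 μM resorufin. Steady-state parameters from Michaelis-Menten regression.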

2B37v2 R262K [8] = target: T7, 2B37v2 R262K (Neotoma lepida, UniProt J9JD75, R262K, form not given); experiment: 7-BR O-debenzylation, reconstituted system; format: biochemical; details: enzyme 2B37v2 R262K
[9] = Solubility limit in aqueous solutions; format: physicochemical
2B37v1 K262R [10] = target: T8, 2B37v1 K262R (Neotoma lepida, UniProt J7EWE1, K262R, form not given); experiment: 7-BR O-debenzylation, reconstituted system; format: biochemical; details: enzyme 2B37v1 K262R
2B37v2 V114I/V480L = 2B37v2 V114I/V480L (Neotoma lepida, UniProt J9JD75, V114I/V480L, form not given); experiment: 7-EFC O-deethylation, reconstituted system; format: biochemical; details: enzyme 2B37v2 V114I/V480L
2B37v2 V114I [11] = target: T5, 2B37v2 V114I; experiment: 7-EFC O-deethylation, reconstituted system; format: biochemical; details: enzyme 2B37v2 V114I
2B37v2 R262K [12] = target: T7, 2B37v2 R262K; experiment: 7-EFC O-deethylation, reconstituted system; format: biochemical
2B37v2 [13] = target: T1, 2B37v2; experiment: 7-EFC O-deethylation, reconstituted system; format: biochemical
2B36v1 [14] = target: T4, 2B36v1; experiment: 7-EFC O-deethylation, reconstituted system; format: biochemical; details: enzyme 2B36v1
2B35v1 [15] = target: T6, 2B35v1; experiment: 7-EFC O-deethylation, reconstituted system; format: biochemical; details: substrate 7-EFC; enzyme 2B35v1
Outline: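 Enzyme with C-terminal His4 tag, expressed in TOPP3 cells and purified on Ni-NTA then CM-Sepharose. Reconstituted with rat NADPH-P450 reductase and rat cytochrome b5 (P450:reductase:b5 1:4:2). 7-EFC 0–150 μM in 50 mM HEPES pH 7.4, 15 mM MgCl2. Started with 1 mM NADPH, 10 min at 37 °C, quenched with ice-cold acetonitrile, diluted into 0.1 M Tris pH 9.0. 7-HFC read at ex 410/em 510 nm, calibrated daily with 0–2 μM HFC. Michaelis-Menten fit.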

2B37v2 V480L [16] = target: T2, 2B37v2 V480L; experiment: 7-EFC O-deethylation, reconstituted system; format: biochemical; details: enzyme 2B37v2 V480L
2B37v1 K262R [17] = target: T8, 2B37v1 K262R; experiment: 7-EFC O-deethylation, reconstituted system; format: biochemical
2B37v1 [18] = target: T3, 2B37v1; experiment: 7-EFC O-deethylation, reconstituted system; format: biochemical
human 2B6 = details: ref Talakad et al., 2009; cited from earlier work
[19] = ref Sridhar et al., 2012; cited from earlier work
2B37v2 [20] = target: T1, 2B37v2; details: read-out: (+)-α-pinene spectral binding KS; enzyme 2B37v2; 25 °C
2B35v1 [21] = target: T6, 2B35v1; details: read-out: (+)-α-pinene spectral binding KS; enzyme 2B35v1; 25 °C
2B36v1 [22] = target: T4, 2B36v1; details: read-out: (+)-α-pinene spectral binding KS; enzyme 2B36v1; 25 °C
rat 2B1 [23] = target: T9, rat 2B1 (Rattus norvegicus, UniProt P00176, E2A/G22K/H23K/K25S/N29K/P24T/R27K); format: binding
T9 sequence (P00176 with tags, fused parts or gaps limits assumed): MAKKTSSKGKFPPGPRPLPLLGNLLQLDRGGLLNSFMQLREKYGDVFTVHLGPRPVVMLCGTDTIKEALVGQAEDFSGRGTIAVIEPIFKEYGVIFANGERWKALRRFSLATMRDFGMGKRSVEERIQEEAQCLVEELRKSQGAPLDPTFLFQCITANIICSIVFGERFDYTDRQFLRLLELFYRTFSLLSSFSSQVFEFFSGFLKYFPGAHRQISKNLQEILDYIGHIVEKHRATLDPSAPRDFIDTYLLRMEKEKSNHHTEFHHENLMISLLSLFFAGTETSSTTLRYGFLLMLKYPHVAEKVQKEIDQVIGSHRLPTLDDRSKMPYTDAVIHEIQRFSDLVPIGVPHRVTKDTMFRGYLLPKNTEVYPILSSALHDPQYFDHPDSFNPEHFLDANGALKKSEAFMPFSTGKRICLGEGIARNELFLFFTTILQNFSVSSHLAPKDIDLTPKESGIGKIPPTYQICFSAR

2B37v1 [24] = target: T3, 2B37v1; details: read-out: (+)-α-pinene spectral binding KS; enzyme 2B37v1; 25 °C
[25] = tested on: CCOc1ccc2c(C(F)(F)F)cc(=O)oc2c1; experiment: 7-EFC O-deethylation, reconstituted system; format: biochemical, rat; details: other: enzyme 2B1; 37.0 °C
[26] = read-out: 7-BR O-debenzylation KM
[27] = read-out: 7-EFC O-deethylation KM

Compound: O=c1ccc2nc3ccc(OCc4ccccc4)cc3oc-2c1 [7-BR, 7-benzyloxyresorufin]
- 7-BR O-debenzylation kcat (2B37v2 [1]): 0.25 ± 0.06 min^−^1
- Km (2B37v2 [1]; [26]): 9.5 ± 0.5 µM
- 7-BR O-debenzylation kcat (2B37v2 V480L [2]): 0.47 ± 0.08 min^−^1
- Km (2B37v2 V480L [2]; [26]): 4.5 ± 0.7 µM
- 7-BR O-debenzylation kcat (2B37v1 [3]): 0.16 ± 0.04 min^−^1
- Km (2B37v1 [3]; [26]): 7.2 ± 0.6 µM
- 7-BR O-debenzylation kcat (rat 2B1 [4]): ~ 4.5 min^−^1
- efficiency for 7-BR O-debenzylation relative to 2B1 (2B36v1 [5]; 2B36v1 as fraction of 2B1): 1/40
- 7-BR O-debenzylation kcat (2B36v1 [5]; enzyme 2B36v1): 0.10 ± 0.03 min^−^1
- Km (2B36v1 [5]; read-out: 7-BR O-debenzylation KM, enzyme 2B36v1): 1.7 ± 0.3 µM
- 7-BR O-debenzylation kcat (2B37v2 V114I [6]): 0.13 ± 0.01 min^−^1
- Km (2B37v2 V114I [6]; [26]): 5.7 ± 1 µM
- O-dealkylation products (2B35v1 [7]): not detected
- 7-BR O-debenzylation kcat (2B37v2 R262K [8]): 0.18 ± 0.05 min^−^1
- Km (2B37v2 R262K [8]; [26]): 9.2 ± 0.7 µM
- solubility [9]: ~10 µM (≈ 3.03 µg/mL)
- 7-BR O-debenzylation kcat (2B37v1 K262R [10]): 0.15 ± 0.07 min^−^1
- Km (2B37v1 K262R [10]; [26]): 8.1 ± 0.7 µM

Compound: CCOc1ccc2c(C(F)(F)F)cc(=O)oc2c1 [7-EFC, 7-ethoxy-4-(trifluoromethyl)coumarin]
- 7-EFC O-deethylation kcat (2B37v2 V114I/V480L): 20.8 ± 2.8 min^−^1
- Km (2B37v2 V114I/V480L; [27]): 32.5 ± 4.4 µM
- 7-EFC O-deethylation kcat (2B37v2 V114I [11]): 6.3 ± 1.9 min^−^1
- Km (2B37v2 V114I [11]; [27]): 120 ± 2 µM
- decrease in 7-EFC catalytic efficiency (2B37v2 R262K [12]; 2B37v2 R262K vs 2B37v2): 85%
- 7-EFC O-deethylation kcat (2B37v2 R262K [12]; enzyme 2B37v2 R262K): 2.0 ± 0.1 min^−^1
- Km (2B37v2 R262K [12]; read-out: 7-EFC O-deethylation KM, enzyme 2B37v2 R262K): 20.3 ± 2.8 µM
- kcat for 7-EFC-O-deethylation greater than that of 2B1 (2B37v2 [13]; 2B37v2 vs 2B1): 2 fold
- 7-EFC O-deethylation kcat (2B37v2 [13]; enzyme 2B37v2): 14.5 ± 8.3 min^−^1
- Km (2B37v2 [13]; read-out: 7-EFC O-deethylation KM, enzyme 2B37v2): 20 ± 4.2 µM
- 7-EFC O-deethylation kcat (2B36v1 [14]): 3.3 ± 1.0 min^−^1
- Km (2B36v1 [14]; [27]): 18.3 ± 7 µM
- O-dealkylation products (2B35v1 [15]): not detected
- 7-EFC O-deethylation kcat (2B37v2 V480L [16]): 22.3 ± 2.0 min^−^1
- Km (2B37v2 V480L [16]; [27]): 23.9 ± 3.6 µM
- decrease in 7-EFC kcat (2B37v1 K262R [17]; 2B37v1 K262R vs 2B37v1): ~ 45%
- reduction of 7-EFC catalytic efficiency (2B37v1 K262R [17]; 2B37v1 K262R vs 2B37v1): ~ 35%
- 7-EFC O-deethylation kcat (2B37v1 K262R [17]; enzyme 2B37v1 K262R): 5.4 ± 0.2 min^−^1
- Km (2B37v1 K262R [17]; read-out: 7-EFC O-deethylation KM, enzyme 2B37v1 K262R): 19 ± 2.3 µM
- 7-EFC KM lower than 2B1 (2B37v1 [18]; 2B37v1 vs 2B1): ~ 25%
- 7-EFC catalytic efficiency higher than for 2B1 (2B37v1 [18]; 2B37v1 vs 2B1): ~ 1.8 fold
- 7-EFC kcat higher than that for 2B1 (2B37v1 [18]; 2B37v1 vs 2B1): ~ 1.4 fold
- kcat for 7-EFC-O-deethylation greater than that of 2B1 (2B37v1 [18]; 2B37v1 vs 2B1): ~ 50%
- 7-EFC O-deethylation kcat (2B37v1 [18]; enzyme 2B37v1): 10.0 ± 0.3 min^−^1
- Km (2B37v1 [18]; read-out: 7-EFC O-deethylation KM, enzyme 2B37v1): 23.5 ± 2 µM

Compound: COC(=O)[C@H](c1ccccc1Cl)N1CCc2sccc2C1 [clopidogrel]
- KS (human 2B6): low micromolar
- maximal increase in HSP450 content upon binding (human 2B6): 2.6%

Compound: CN[C@H]1CC[C@@H](c2ccc(Cl)c(Cl)c2)c2ccccc21 [sertraline]
- maximal increase in HSP450 content upon binding (human 2B6): 0.8%

Compound: Clc1ccccc1CN1CCc2sccc2C1 [ticlopidine]
- KS (human 2B6): low micromolar
- maximal increase in HSP450 content upon binding (human 2B6): 2.3%

Compound: (+)-α-pinene
- log P [19]: 4.44
- Kd (2B37v2 [20]): 910 ± 70 nM
- Kd (2B35v1 [21]): 1270 ± 490 nM
- Kd (2B36v1 [22]): 580 ± 40 nM
- (+)-α-pinene spectral binding %HSP450 Max Δ (rat 2B1 [23]; maximum change in high-spin P450 content, enzyme 2B1): 48.7 ± 1.3%
- difference spectra type induced (rat 2B1 [23]; peak ~388 nm, trough ~420 nm, represented with 2B1, seen with each enzyme): Type I
- Kd (rat 2B1 [23]; read-out: (+)-α-pinene spectral binding KS, enzyme 2B1, 25 °C): 870 ± 80 nM
- Kd (2B37v1 [24]): 9330 ± 760 nM

Compound: rat 2B1 (Rattus norvegicus; E2A/G22K/H23K/K25S/N29K/P24T/R27K)
- Km [25]: 32.4 ± 4.9 µM
- kcat [25]: 0.115 ± 0.02 s⁻¹
- kcat/Km [25]: 3500 M⁻¹ s⁻¹
